From ChEMBL document CHEMBL4393735, “Molecular modelling, synthesis, and biological evaluations of a 3,5-disubstituted isoxazole fatty acid analogue as a PPARα-selective agonist” (Bioorg Med Chem, 2019)
Active and inactive are the calls of the source.

Key:
[1] = molecular target: T1, Peroxisome proliferator-activated receptor alpha (Homo sapiens) (UniProt Q07869); assay: Agonist activity at full length human FLAG-tagged GAL4-DBD fused PPARalpha LBD (168 to 468 residues) expressed in COS1 cells transfected with hRXRalpha and pGL3-CPT1AInt PPRE mutant assessed as CPT1A mRNA level at 50 uM measured after 18 hrs by dual luciferase reporter gene assay; assay type: cell-based
T1 sequence (whole entry): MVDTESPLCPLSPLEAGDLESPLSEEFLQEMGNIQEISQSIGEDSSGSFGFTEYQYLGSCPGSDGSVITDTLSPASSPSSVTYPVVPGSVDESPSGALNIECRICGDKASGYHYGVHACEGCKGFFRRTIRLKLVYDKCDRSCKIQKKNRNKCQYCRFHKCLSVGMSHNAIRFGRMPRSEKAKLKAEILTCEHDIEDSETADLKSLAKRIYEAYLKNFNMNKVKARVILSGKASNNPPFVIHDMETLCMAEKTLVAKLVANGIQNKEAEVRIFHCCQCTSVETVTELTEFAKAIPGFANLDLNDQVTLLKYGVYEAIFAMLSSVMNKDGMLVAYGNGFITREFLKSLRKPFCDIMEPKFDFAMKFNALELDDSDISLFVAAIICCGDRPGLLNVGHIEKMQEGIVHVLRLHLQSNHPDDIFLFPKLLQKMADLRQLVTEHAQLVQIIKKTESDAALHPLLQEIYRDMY
Outline: (§1)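 COS-1 cells were transfected with full-length human PPARα (or PPARγ) plus RXRα expression plasmids, with a wild-type or PPRE-mutated CPT1A-intronic (or PLIN1) luciferase reporter and pRL-CMV. Cells were treated with 50 μM in 0.1% DMSO (final) for 18 h. Dual-luciferase read-out normalized to DMSO control. Three biological replicates in quadruplicate, mean ± SEM.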

[2] = system: SGBS; assay: Upregulation of CEBPA gene expression in human preadipocyte derived from Simpson-Golabi-Behmel syndrome (SGBS) patient at 25 uM measured for 12 days by qRT-PCR analysis; assay type: functional, cell-based
Outline: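 SGBS cells were differentiated with serum-free induction medium containing 25 μM test agent, 2 μM rosiglitazone or 0.1% DMSO from day 0. IBMX and dexamethasone were removed on day 4 and medium was renewed on day 8. RNA was taken on days 0, 4, 8 and 12 for qPCR, normalized to TBP and to day 0. At least three biological replicates in duplicate, two-way ANOVA with Bonferroni.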

[3] = system: SGBS; assay: Upregulation of PPARgamma gene expression in human preadipocyte derived from Simpson-Golabi-Behmel syndrome (SGBS) patient at 25 uM measured for 12 days by qRT-PCR analysis; assay type: functional, cell-based
Outline: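 SGBS cells grown 4 days in biotin/D-pantothenate medium, then differentiated without FBS (apo-transferrin, insulin, T3, hydrocortisol, IBMX, dexamethasone) with 25 μM compound or 0.1 % DMSO added from day 0. After 4 days, switched to maintenance medium without IBMX/dexamethasone, renewed day 8. qPCR on days 0, 4, 8, 12, normalized to TBP (comparative threshold) and to day 0. Minimum three biological replicates in duplicate, mean ± SEM.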

[4] = molecular target: T1, Peroxisome proliferator-activated receptor alpha (Homo sapiens); assay: Agonist activity at full length human FLAG-tagged GAL4-DBD fused PPARalpha LBD (168 to 468 residues) expressed in COS1 cells transfected with hRXRalpha and hCPT1A-driven reporter assessed as increase in CPT1A mRNA level at 50 uM measured after 18 hrs by dual luciferase reporter gene assay; assay type: cell-based; outline: as §1
[5] = molecular target: T1, Peroxisome proliferator-activated receptor alpha (Homo sapiens); assay: Agonist activity at PPARalpha in human Huh7 cells assessed as PPARA mRNA expression at 50 uM measured after 18 hrs by qRT-PCR analysis; assay type: cell-based
Outline: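 Treatment for 18 h at 50 μM (or 1 μM for the 1 μM agents), DMSO vehicle. Harvested for qPCR. mRNA normalized to TBP by the comparative threshold method, expressed relative to DMSO control. Two biological replicates run in duplicate, mean ± SEM. Primary hepatocytes came from male C57BL/6N mice aged 7–8 weeks, isolated by portal-vein perfusion and digestion, seeded on collagen I and used on day 2. HuH-7 cells were kept in DMEM with 10% FBS and ITS.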

[6] = molecular target: T2, Peroxisome proliferator-activated receptor gamma (Homo sapiens) (UniProt P37231); assay: Agonist activity at full length human FLAG-tagged GAL4-DBD fused PPARgamma LBD (205 to 505 residues) expressed in COS1 cells transfected with hRXRalpha and hPLIN1-driven reporter assessed as PLIN1 mRNA level at 50 uM measured after 18 hrs by dual luciferase reporter gene assay; assay type: cell-based; outline: as §1
T2 sequence (whole entry): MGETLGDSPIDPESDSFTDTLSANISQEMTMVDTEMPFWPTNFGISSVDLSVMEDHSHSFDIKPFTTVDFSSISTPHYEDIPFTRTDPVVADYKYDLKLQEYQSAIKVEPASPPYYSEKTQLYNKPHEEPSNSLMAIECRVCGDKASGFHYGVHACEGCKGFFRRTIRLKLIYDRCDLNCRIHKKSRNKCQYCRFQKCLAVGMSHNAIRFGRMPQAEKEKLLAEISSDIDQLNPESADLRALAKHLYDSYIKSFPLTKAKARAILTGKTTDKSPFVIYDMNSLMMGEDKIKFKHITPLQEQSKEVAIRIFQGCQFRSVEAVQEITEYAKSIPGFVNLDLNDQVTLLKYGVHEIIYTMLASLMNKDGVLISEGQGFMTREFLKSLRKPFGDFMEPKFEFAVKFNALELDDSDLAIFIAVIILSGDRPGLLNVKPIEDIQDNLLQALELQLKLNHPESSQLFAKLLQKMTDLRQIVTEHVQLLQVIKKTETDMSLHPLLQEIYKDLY

[7] = molecular target: T3, Oxysterols receptor LXR-beta (Homo sapiens) (UniProt P55055); assay: Agonist activity at full length human GAL4-DBD fused LXRbeta LBD (155 to 461 residues) expressed in COS1 cells at 25 to 50 uM measured after 18 hrs by dual luciferase reporter gene assay; assay type: cell-based
T3 sequence (whole entry): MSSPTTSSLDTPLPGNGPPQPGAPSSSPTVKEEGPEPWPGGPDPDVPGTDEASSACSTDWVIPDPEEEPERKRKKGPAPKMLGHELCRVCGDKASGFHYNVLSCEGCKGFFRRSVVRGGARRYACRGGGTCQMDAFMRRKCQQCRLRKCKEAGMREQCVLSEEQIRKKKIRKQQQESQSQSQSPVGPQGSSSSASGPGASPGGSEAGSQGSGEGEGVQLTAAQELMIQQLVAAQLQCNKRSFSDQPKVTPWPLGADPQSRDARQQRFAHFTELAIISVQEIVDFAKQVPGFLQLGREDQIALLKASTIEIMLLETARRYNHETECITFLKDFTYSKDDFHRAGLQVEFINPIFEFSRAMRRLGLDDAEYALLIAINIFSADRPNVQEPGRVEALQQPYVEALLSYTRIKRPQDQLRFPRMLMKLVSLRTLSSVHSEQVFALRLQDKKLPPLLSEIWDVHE
Outline: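 COS-1 cells were transfected using Lipofectamine 2000 with GAL4-DBD–human NR-LBD plasmid, a 5×UAS-SV40 firefly luciferase reporter and pRL-CMV. After 6 h, cells were treated with 0, 25 or 50 μM in 0.1% DMSO (final) for 18 h. Firefly signal was normalized to Renilla, then to DMSO control and GAL4-only. Three biological replicates in quadruplicate, mean ± SEM, two-way ANOVA with Bonferroni.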

Activity [1]: inactive | Activity [4]: Active | Activity [5]: inactive | Activity [6]: inactive | Activity [7]: inactive
SMILES: CCCCCCCc1cc(CCCCCC(=O)O)no1
Activity [2]: Active | Activity [3]: Active
